Measured values collected from several papers.
Effect on: metabolic stability

Cc1nc([C@@](C)(CC2CC2)NC(=O)c2cc(OCC(F)(F)F)c(C3CC3)cn2)no1  hepatocyte CLint (human; hepatocytes): 17 µL/min/10⁶ cells
C#Cc1ccc2c(c1)C(c1ccccn1)=NCc1c(-c3cnco3)ncn1-2  microsomal CLint (human; liver microsomes): 0.046 µL/min/mg
Cc1nonc1Cn1nnc2c(N3CC[C@H](O)C3)nc(C(C)(C)C)nc21  hepatocyte CLint (human; hepatocytes): 8.1 µL/min/10⁶ cells
Cc1ccc(F)c2cc(C(=O)N[C@@H]3CCC[C@H](N4CC[C@H](N(C)S(C)(=O)=O)C4)C3)[nH]c12  scaled CLint (human; hepatocytes; 0.5 µM; 2 h): 51 mL/min/kg
COC(=O)N[C@H](C(=O)NN(CC[C@@]1(Cc2ccccc2)C(=O)N([C@H]2c3ccccc3C[C@H]2O)C[C@@H]1O)Cc1ccc(Br)cc1)C(C)(C)C  microsomal CLint (human; liver microsomes; 1 µM; pH 7.35): > 300 µL/min/mg
CN1CCN(Cc2ccc(NC(=O)c3cncc(C#Cc4cnc(N)c5ncccc45)c3)cc2C(F)(F)F)CC1  microsomal CLint (human; liver microsomes): 3.6 µL/min/mg
CN(C)CCc1c[nH]c2ccccc12  hepatocyte CLint (human; hepatocytes; 0.6 µM): 19.4 µL/min/10⁶ cells
CCCCCn1cc(C(=O)Nc2cccc3ccccc23)c2ccccc21  microsomal CLint (male human; liver microsomes; 1 µM; pH 7.4): 300 µL/min/mg
Cc1nc2c(=O)n(C)c(=O)nc-2n(C)n1  microsomal CLint (human; liver microsomes): < 7.4 µL/min/mg
Cc1cc(C)nc(Nc2ncc(C(=O)NCCc3c(C)[nH]c4ccccc34)cn2)c1  microsomal CLint (human; liver microsomes; 1 µM): 25 µL/min/mg
Cc1ncc2n1-c1ccc(Cl)cc1C(c1ccccc1F)=NC2  microsomal CLint (human; liver microsomes; 1 µM): > 250 µL/min/mg
C[C@H]1CN(Cc2ccc(C(F)(F)F)cc2N2CCOCC2)CCN1C(=O)n1ccc(S(=O)(=O)N(C)C)n1  microsomal CLint (human; liver microsomes): 480 µL/min/mg
NCCc1c[nH]c2ccc(O)cc12  hepatocyte CLint (human; hepatocytes; 5 µM): 38.6 µL/min/10⁶ cells
CCCCCn1nc(C(=O)Nc2cccc3ccccc23)c2ccccc21  microsomal CLint (male human; liver microsomes; 1 µM; pH 7.4): 410 µL/min/mg
C[C@H](C(=O)N[C@H]1COc2ccccc2[C@@H]1S(C)(=O)=O)c1ccc(F)cc1  microsomal CLint (human; liver microsomes; 1 µM; 1 h): 3 µL/min/mg
